Like-named read-outs stand apart in the source and are kept apart here.
Tests used:
T. gondii = conditions: cited from earlier work
[1] = test system: T. gondii ME49 strain (type II) tachyzoites; test: Effect on tachyzoites of the ME49 strain in NDHF fibroblasts; type: cell-based, Toxoplasma gondii; conditions: 1 μM TST, 0.1 μM SAHA, 24 h
[2] = test system: T. gondii RH-ACP-YFP tachyzoite mitochondria; test: MitoTracker fluorescence analysis of parasite mitochondria; type: cell-based, Toxoplasma gondii; conditions: 1 μM TST, 0.1 μM SAHA, 24 h
Outline: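 NDHF fibroblasts infected with RH-ACP-YFP tachyzoites were treated for 24 h, then incubated with 50 nM MitoTracker Red CMXRos for 45 min. Mitochondrial membrane potential and partitioning were assessed by confocal and SR-SIM imaging. Two independent experiments.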

[3] = Cytotoxicity assay in host cells; type: cell-based, Human; conditions: human, NDHF fibroblasts; for CC50 at 48 h: NDHF CC50, 48h
[4] = test system: histone H3 (Lys 9/14) acetylation in T. gondii; test: Western blot of histone H3 acetylation in treated tachyzoites; type: cell-based, Toxoplasma gondii; conditions: 0,2 μM SAHA, 1 μM TST, 48 h
Outline: (§1)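 Infected NDHF fibroblasts were treated for 48 h. Tachyzoites were released by 30G needle passage, pelleted at 2000 rcf for 10 min and filter-purified; 10^6 parasites were cryolysed with protease inhibitors. Primary antibodies, 1 h: H3 and acetyl-H3 Lys9/14 each 1:1000; H4 1:3000, acetyl-H4 Lys16 1:1000; α-tubulin 1:1000, acetylated α-tubulin 1:2000. Detection by HRP secondaries and ECL. Bands from three experiments were normalised to GAPDH, and acetylated/total ratios were computed.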

[5] = Cytotoxicity assay in host cells; type: cell-based; conditions: mouse, primary microglial cultures (mixed astrocytes/microglia)
[6] = test system: bradyzoites of the EGS strain; test: Activity against bradyzoites of the EGS strain in 96 h-infected NDHF fibroblasts; type: cell-based, Toxoplasma gondii; conditions: 48 h; for proliferation or viability of bradyzoites: 1 and 5 μM TST, 0.1 μM SAHA
Outline: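 Tachyzoites of the EGS strain expressing SAG1mCherry/BAG1sfGFP were grown in NDHF fibroblasts for 96 h, when bradyzoite conversion and spontaneous cyst formation are higher, then treated for 48 h. DMSO was at most 0.1% (v/v). Bradyzoites were imaged by fluorescence microscopy and fluorescence intensity was quantified. Two independent experiments; one-way ANOVA with Bonferroni test.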

T. gondii RH tachyzoites = test: Fluorescence microscopy of cell division and apicoplast; type: cell-based, Toxoplasma gondii; conditions: 1 μM TST, 0.1 μM SAHA, 24 h; for effect on apicoplast: ACP-YFP tachyzoites
Outline: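 NDHF fibroblasts were infected with RH-ACP-YFP tachyzoites and treated for 24 h, then fixed 40 min in 4% formaldehyde/PBS and permeabilised 15 min in 0.5% Triton X-100. Staining used anti-SAG1 and rabbit anti-centrin1 (1:1000), Alexa secondaries (1:800) and Hoechst (0.5 μg/mL). Daughter budding was also examined in RH-infected cells with anti-IMC1 (1:1000). Imaging by confocal and SR-SIM; two independent experiments.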

[7] = test system: histone H4 (lys16) acetylation in T. gondii; test: Western blot of histone H4 acetylation in treated tachyzoites; type: cell-based, Toxoplasma gondii; conditions: 0,2 μM SAHA, 1 μM TST, 48 h
Outline: as §1

[8] = test system: i. p. (intra peritoneal) macrophages; test: Cytotoxicity assay in host cells; type: cell-based, mouse; conditions: read-out: Macrophages CC50; 48h
NDHF fibroblasts = test: Cytotoxicity assay in host cells; type: cell-based, Human
[9] = test system: T. gondii EGS strain (atypical, I/III); test: Antiproliferative assay, tachyzoites of EGS strain; type: cell-based; conditions: Toxoplasma gondii, 48 h, read-out: T. gondii EGS IC50
[10] = test system: T. gondii RH strain (type I) tachyzoites; test: Antiproliferative assay, tachyzoites of RH strain in LLC-MK2 cells; type: cell-based; conditions: Toxoplasma gondii
T. gondii α-tubulin = test: Western blot of α-tubulin and acetylated α-tubulin in treated tachyzoites; type: cell-based, Toxoplasma gondii; conditions: 1 μM TST, 0.1 μM SAHA, 48 h
Outline: as §1

[11] = test system: H4 acetylation in T. gondii; conditions: ref Bougdour et al., 2009; cited from earlier work

Compound | tachyzoite proliferation, ME49 strain [1] | effect on parasite mitochondria (Mitotracker) [2] | CC50 at 48 h [3] [µM] | acetylation levels of H3 (Lys 9/14), rH3ac/rH3 [4] | CC50 at 48 h [5] [µM] | proliferation or viability of bradyzoites [6] | effect on cell division / daughter cell budding (T. gondii RH tachyzoites) | effect on apicoplast (T. gondii RH tachyzoites) | acetylation levels of H4 (lys16), rH4ac/rH4 [7] | CC50 [8] [µM] | also measured
COc1cccc(CC(=O)Nc2ccc(C(=O)NO)cc2)c1 [N-hydroxy-4-[2-(3-methoxyphenyl)acetamido]benzamid] | – | – | – | – | – | – | – | – | – | – | IC50 (T. gondii; RH strain, ref Loeuillet et al., 2018): 0.35 µM
O=C(CCCCCCC(=O)Nc1ccccc1)NO [SAHA, Suberoylanilide Hydroxamic Acid] | inhibit tachyzoite proliferation significantly | mitochondrion fragmentation | > 20 | modest increase | > 20 | inhibited significantly | masses of damaged parasites showing several centrosomes | apicoplast fragmentation | modest increase | 4.61 | amount of bradyzoites in the culture ([6]; 0.2 μM SAHA): maintained the same amount of bradyzoites in the culture as in the control
CN1CCc2c(c3ccccc3n2Cc2ccc(C(=O)NO)cc2)C1 [TST, Tubastatin A] | inhibit tachyzoite proliferation significantly | reduction of the labeling intensity of mitochondria | > 20 | decrease below the levels of the untreated cells | > 20 | inhibited significantly | formation of a rounded mass of parasites | Alteration at the apicoplast partition | significant increase | 13.5 | CC50 at 120 h ([3]; CC50, NDHF fibroblasts, treatment for 120 h with higher concentrations (20–80 μM)): 29.9 µM; CC50 times higher than the IC50 obtained for T. gondii (NDHF fibroblasts; CC50 in NDHF after 120 h): 57 times; selective index (NDHF fibroblasts; in different types of mammalian cells after 48 h of treatment): at least 20; IC50 [9]: 0.29 µM; IC90 ([10]; LLC-MK2): 5 µM; IC50 ([10]; LLC-MK2, 24 h): 0.019 ± 0.001 µM; IC50 ([10]; LLC-MK2, 48 h, read-out: T. gondii RH IC50): 0.52 µM; tubulin acetylation levels, ratio rTubac/rTub (T. gondii α-tubulin): no change
CCc1nc(N)nc(N)c1-c1ccc(Cl)cc1 [pyrimethamine] | – | – | – | – | – | – | – | – | – | – | IC50 (T. gondii; read-out: IC50 against T. gondii, ref Dubar et al., 2011, Martins-Duarte, 2006): 0.12 µM
FR235222 | – | – | – | – | – | – | – | – | – | – | H4 acetylation [11]: increased H4 acetylation
